# ChEMBL document CHEMBL2040734, “Benzothiazoles: search for anticancer agents” (2012)
# Assays:
# Format in all cases: functional
# HOP-92 = experiment: Growth inhibition of human HOP92 cells after 48 hrs by sulforhodamine B assay; settings: HOP-92, 48 h
# Procedure, shortened: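 Adherent NCI-60 lines were grown in RPMI 1640 with 5% FBS and 2 mM L-glutamine, plated at 5000–40,000 cells/well and preincubated 24 h. They were then exposed to five concentrations (0.01–100 µM, from a DMSO stock) for 48 h at 37 °C, 5% CO2. Cells were fixed with cold TCA (10% final, 60 min, 4 °C) and stained with 0.4% SRB. Dye was solubilized in 10 mM Tris base and A515 read. GI50 was derived from time-zero, control and treated absorbances.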
# NCI-H226 [1] = experiment: Cytotoxicity against human NCI-H226 cells assessed as cell growth at 1 uM after 48 hrs by sulforhodamine B assay; settings: NCI-H226, 48 h, read-out: Activity
# NCI-H226 [2] = experiment: Cytotoxicity against human NCI-H226 cells assessed as cell growth at 10 uM after 48 hrs by sulforhodamine B assay; settings: NCI-H226, 48 h, read-out: Activity
# NCI-H226 [3] = experiment: Cytotoxicity against human NCI-H226 cells assessed as cell growth at 0.1 uM after 48 hrs by sulforhodamine B assay; settings: NCI-H226, 48 h, read-out: Activity
structure (smiles),measurement,setting,value
Clc1cccc(Cl)c1Nc1nc2cccc(Cl)c2s1,GI50,HOP-92,71.8 nM
same,TGI,HOP-92,690 nM
same,CC50,HOP-92; read-out: LC50 (the source's name),3610 nM
same,growth at 1 µM,NCI-H226 [1],-9%
same,growth at 10 µM,NCI-H226 [2],-83%
same,growth at 0.1 µM,NCI-H226 [3],45%
